This passage reports Ki and IC50 results from ChEMBL document CHEMBL3877244, “Synthesis and biological evaluation of new aryl-alkyl(alkenyl)-4-benzylpiperidines, novel Sigma Receptor (SR) modulators, as potential anticancer-agents” (Eur J Med Chem, 2016).

In test [1] the target is Sigma non-opioid intracellular receptor 1 (Cavia porcellus, UniProt Q60492). The test is described as follows: Displacement of [3H]-pentazocine from sigma 1 receptor in guinea pig brain cortical membrane after 120 mins by scintillation counting analysis. It is filed as cell membranes. In short, it runs like this: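 Nonspecific binding defined with unlabeled (+)-pentazocine. Filtration, then scintillation counting. IC50 by nonlinear regression, converted to Ki by Cheng–Prusoff.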
For orientation: Displacement assays read how much labelled ligand stays bound in the presence of the test substance.

A short description of test [2]: Displacement of [3H]-DTG from sigma 2 receptor in rat liver after 120 mins by scintillation counting analysis. The essentials:
(§1)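 Rat liver homogenate (150 µg) incubated 120 min at room temperature with 3 nM [³H]-DTG in 50 mM Tris-HCl pH 8.0. (+)-Pentazocine 100 nM masked S1R; haloperidol 10 µM defined nonspecific binding. Ki by Cheng–Prusoff from IC50.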

A short description of test [3]: Antiproliferative activity against human MIAPaCa2 cells after 24 hrs. It is filed as functional, cell-based. The settings on record: MIA PaCa-2, 24 h.
A short description of test [4]: Antiproliferative activity against human AsPC1 cells after 24 hrs. It is filed as functional, cell-based. The settings on record: ASPC1, 24 h.
Test [5] can be described thus: Antiproliferative activity against human BxPC3 cells after 24 hrs. The test is classed as functional, cell-based. The settings on record: BXPC-3, 24 h.
Test [6] in a line: Antiproliferative activity against human CFPAC cells after 24 hrs. It is filed as functional, cell-based.
Test [7] can be described thus: Antiproliferative activity against mouse Panc02 cells after 24 hrs. It is filed as functional, cell-based. The settings on record: Panc02, 24 h.
Test [8] is described as follows: Antiproliferative activity against human PANC1 cells after 24 hrs. The settings on record: PANC-1, 24 h. The test is classed as functional, cell-based.
Test [9] can be described thus: Binding affinity to sigma 2 receptor (unknown origin). The essentials:
(§2)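 Rat liver homogenate (150 µg) was incubated 120 min at room temperature with 3 nM [3H]-DTG in 50 mM Tris-HCl pH 8.0, with test compound at 10^-10 to 10^-5 M (final). 100 nM (+)-pentazocine masked S1R and 10 µM haloperidol defined nonspecific binding. Filtration and scintillation counting were used. Ki came from regression IC50 via Cheng-Prusoff.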

Test [10] has as its target Sigma non-opioid intracellular receptor 1 (Homo sapiens, UniProt Q99720). Put plainly: Binding affinity to sigma 1 receptor (unknown origin).
Test [11] is described as follows: Displacement of [3H]DTG from sigma 2 receptor in rat brain homogenates without cerebellum. The test is classed as tissue-based.
The nature of test [12]: Cytotoxicity against human Paca3 cells assessed as decrease in cell viability using complete medium after 24 hrs by MTS assay. The test is classed as functional, cell-based. The settings on record: Paca3, 24 h. The essentials:
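Cells in exponential growth, 3×10^3 per well, in medium with 10% FCS. Capan-2, PaCa3, MDA-MB 231, SUM 159 and PC3 were grown in DMEM/Ham's F12 with glutamine 2 mM and insulin 10 µg/ml. U87 was grown in EMEM and LNCaP in RPMI, each with glutamine. Compound 0.1–100 µM, continuous exposure (24 h; 48 h for the 48 h lines). MTS, OD 490 nm. IC50 read graphically. Three independent experiments in octuplicate.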
For orientation: Tetrazolium assays rely on reduction of a dye to a coloured formazan, in cell work by metabolically active cells.

Test [13] can be described thus: Cytotoxicity against human Paca3 cells assessed as decrease in cell viability under starvation condition after 24 hrs by MTS assay. The settings on record: Paca3, 24 h. The test is classed as functional, cell-based. The essentials: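 Cells starved 24 h in low-glucose medium without FCS, then treated 24 h with compound in serum-free conditions. MTS read-out, OD 490 nm, expressed as percent of untreated control. IC50 read graphically from the dose-response plot. Three independent experiments in octuplicate.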

The nature of test [14]: Displacement of [3H]-DTG from sigma 2 receptor in rat liver membranes after 120 mins by scintillation counting analysis. It is filed as cell membranes, Membrane. The essentials:
as §2

The nature of test [15]: Displacement of [3H]-DTG from sigma 2 receptor in Sprague-Dawley rat liver membranes after 120 mins by scintillation counting analysis. It is filed as cell membranes, Membrane. The essentials:
as §1

Chain of Sigma non-opioid intracellular receptor 1 (Cavia porcellus, UniProt Q60492) (Q60492 whole entry): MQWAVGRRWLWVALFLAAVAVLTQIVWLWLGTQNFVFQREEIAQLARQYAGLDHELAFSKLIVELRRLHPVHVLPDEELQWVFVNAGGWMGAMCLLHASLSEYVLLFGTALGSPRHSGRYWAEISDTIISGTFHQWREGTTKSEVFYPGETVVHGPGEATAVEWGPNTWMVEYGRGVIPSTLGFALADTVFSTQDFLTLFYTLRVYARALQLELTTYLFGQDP
Chain of Sigma non-opioid intracellular receptor 1 (Homo sapiens, UniProt Q99720) (Q99720 whole entry): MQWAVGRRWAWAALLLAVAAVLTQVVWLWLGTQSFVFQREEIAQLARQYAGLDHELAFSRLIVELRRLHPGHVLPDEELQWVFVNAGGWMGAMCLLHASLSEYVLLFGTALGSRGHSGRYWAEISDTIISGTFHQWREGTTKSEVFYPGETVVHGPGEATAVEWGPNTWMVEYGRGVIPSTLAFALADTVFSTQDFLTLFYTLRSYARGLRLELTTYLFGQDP

By Ki is commonly meant the dissociation constant of the complex between target and ligand, obtained from inhibition or displacement. In the case of `CC(CCN1CCC(Cc2ccccc2)CC1)c1ccccc1` (stereo in doubt; 6b), the Ki in [1] was 0.003 µM; in test [2] it was 0.0079 µM.

As for `CC(CCN1CCC(Cc2ccccc2)CC1)c1ccc2cc(O)ccc2c1` (single isomer, unassigned; (+)), the Ki in [1] amounted to 0.035 µM; in test [2], 0.582 µM.

As for `C/C(=C\CN1CCC(Cc2ccccc2)CC1)c1ccc2cc(O)ccc2c1`, the Ki stood at 0.0096 µM in [1] and 0.305 µM in test [2].

Usually IC50 stands for the point on the concentration scale where inhibition reaches its midpoint. For the compound `COc1ccc(C)cc1NC(=O)OC1CC2CCCC(C1)N2CCCCCCN` (stereo not given), the IC50 in test [3], in test [4], in test [5], in test [6], in [7] and in test [8] was ≤ 100 µM in each case.

Consider `CC(CCN1CCC(Cc2ccccc2)CC1)c1ccc2ccccc2c1` (single isomer, unassigned; (-)), for which the Ki in test [1] came to 0.0069 µM; in test [2] it was 0.098 µM.

As to `CC(O)(CCN1CCC(Cc2ccccc2)CC1)c1ccc2cc(O)ccc2c1` (racemic), the Ki worked out at 0.027 µM in [1] and 0.118 µM in test [2].

Take `CC(CCN1CCC(Cc2ccccc2)CC1)c1ccc2cc(O)ccc2c1` (stereo in doubt; 12): the inhibition constant (Ki) was 0.059 µM in test [1] and 0.314 µM in [2].

Turning to `COc1ccc(C)cc1NC(=O)OC1CC2CCCC(C1)N2CCCCCCCCCCN` (stereo not given), the Ki in test [9] is 0.019 µM; in [10], 0.133 µM.

In the case of `CC(O)(CCN1CCC(Cc2ccccc2)CC1)c1ccc2ccccc2c1` (stereo in doubt; 1b), the figures for the Ki in [1] and in test [2] were 0.011 µM and 0.079 µM, respectively.

`Fc1ccc(-n2cc(CCCCN3CCC4(CC3)OCc3ccccc34)c3ccccc32)cc1` [SIRAMESINE] had a Ki in [11] of 0.00012 µM. Besides, the values for the IC50 in [12] and in test [13] were 45.4 µM and 6 µM, respectively.

In the case of `CC(O)(CCN1CCC(Cc2ccccc2)CC1)c1ccccc1` (stereo in doubt; 2a), the Ki in test [1] was 0.027 µM; in test [2], 0.339 µM.

Turning to `CC(O)(CCN1CCC(Cc2ccccc2)CC1)c1ccccc1` (stereo in doubt; 2b), the Ki was 0.04 µM in test [1] and 0.24 µM in test [2].

In the case of `CC(CCN1CCC(Cc2ccccc2)CC1)c1ccccc1` (racemic), the Ki came out at 0.0021 µM in [1] and 0.0065 µM in [2].

Turning to `O[C@@H](CN1C2CCC1CC(c1ccccc1)C2)c1cccc(Br)c1` (stereo not given in full), in [14], the Ki was 0.0123 µM. The half-inhibitory concentration (IC50) in test [3], in test [4], in test [5], in test [6], in test [7] and in test [8] was ≤ 100 µM in each case.

Take `CC(O)(CCN1CCC(Cc2ccccc2)CC1)c1ccc2cc(O)ccc2c1` (stereo in doubt; 9a): the Ki came out at 0.07 µM in test [1] and 0.068 µM in test [2].

Take `CC(CCN1CCC(Cc2ccccc2)CC1)c1ccc2cc(O)ccc2c1` (single isomer, unassigned; (-)): the figures for the inhibitory constant (Ki) in test [1] and in test [2] were 0.013 µM and 0.105 µM, respectively.

Take `C/C(=C\CN1CCC(Cc2ccccc2)CC1)c1ccccc1`: the Ki was 0.0007 µM in test [1] and 0.047 µM in [2].

As for `CC(CCN1CCC(Cc2ccccc2)CC1)c1ccc2ccccc2c1` (racemic), the figures for the Ki in test [1] and in test [2] were 0.0056 µM and 0.144 µM, respectively.

For the compound `CC(O)(CCN1CCC(Cc2ccccc2)CC1)c1ccc2cc(O)ccc2c1` (single isomer, unassigned; (-)), the Ki in [1] was 0.062 µM; in test [2], 0.905 µM.

Turning to `CC(O)(CCN1CCC(Cc2ccccc2)CC1)c1ccc2ccccc2c1` (single isomer, unassigned; (+)), the Ki turned out to be 0.01 µM in test [1] and 0.081 µM in [2].

In the case of `CC(CCN1CCC(Cc2ccccc2)CC1)c1ccccc1` (single isomer, unassigned; (+)), the Ki came out at 0.0029 µM in test [1] and 0.0089 µM in test [2].

Take `CC(CCN1CCC(Cc2ccccc2)CC1)c1ccc2ccccc2c1` (single isomer, unassigned; (+)): the Ki came out at 0.006 µM in test [1] and 0.026 µM in test [2].

`CC(O)(CCN1CCC(Cc2ccccc2)CC1)c1ccccc1` (racemic): the Ki was 0.0098 µM in test [1] and 0.057 µM in test [2].

With `C[C@@H]1CN(CCCn2c3ccccc3c3ccccc32)C[C@H](C)N1` [RIMCAZOLE], in test [15], the Ki was 0.302 µM.

In the case of `CC(O)(CCN1CCC(Cc2ccccc2)CC1)c1ccc2ccccc2c1` (racemic), the Ki was found to be 0.0069 µM in test [1] and 0.0625 µM in [2].

With `COc1ccc(C)cc1NC(=O)OC1CC2CCCC(C1)N2Cc1ccc(N(C)C)cc1` (stereo not given), the IC50 in test [3], in test [4], in test [5], in test [6], in test [7] and in test [8] was ≤ 100 µM each time.
